Columns and labels:
Format in all cases: functional, cell-based
[1] = system: SMMC-7721; assay: Cytotoxicity against human SMMC7721 cells by MTT assay
In short: (§1)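 MTT viability read-out on five human cancer lines tested in parallel: breast MCF-7, hepatocellular SMMC-7721, myeloid leukemia HL-60, colon SW480 and lung A-549. IC50 derived by the Reed and Muench method.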

[2] = system: HL-60; assay: Cytotoxicity against human HL60 cells by MTT assay; in short: as §1
[3] = system: SW480; assay: Cytotoxicity against human SW480 cells by MTT assay; in short: as §1
[4] = system: MCF7; assay: Cytotoxicity against human MCF7 cells by MTT assay; in short: as §1
[5] = system: A549; assay: Cytotoxicity against human A549 cells by MTT assay; in short: as §1

Measured: IC50

COc1cc(OC)c2c(c1)[C@@]13C[C@H]4[C@@H](COC1=N2)[C@H]1C[C@@H]3N4C/C1=C\CO
> 40 µM: [1] | [2] | [3] | [4] | [5]

C/C=C1/CN2[C@H]3C[C@@H]1[C@@H]1COC4=Nc5c(cc(OC)c(OC)c5OC)[C@@]43C[C@@H]12
> 40 µM: [1] | [2] | [3] | [4] | [5]

COc1c2c(cc3c1[C@@]14C[C@H]5[C@@H](COC1=N3)[C@H]1C[C@@H]4N5C/C1=C\CO)OCO2
> 40 µM: [1] | [2] | [3] | [4] | [5]

C/C=C1/C[N+]2([O-])CC[C@]34C=C(CO)[C@H]1C[C@@]32Nc1ccccc14 (stereo not given in full)
> 40 µM: [1] | [2] | [3] | [4] | [5]

COC/C=C1\C[N+]2([O-])[C@H]3C[C@@]45C(=Nc6cc7c(c(OC)c64)OCO7)OC[C@H]3[C@H]1C[C@@H]52
> 40 µM: [1] | [2] | [3] | [4] | [5]

COC/C=C1\CN2[C@H]3C[C@@H]1[C@@H]1COC4=Nc5cc6c(c(O[C@@H]7O[C@H](CO)[C@@H](O)[C@H](O)[C@H]7O)c5[C@@]43C[C@@H]12)OCO6
> 40 µM: [1] | [2] | [3] | [4] | [5]

C/C=C1/C[N+]2([O-])[C@H]3C[C@@]45C(=Nc6cc7c(c(OC)c64)OCO7)OC[C@H]3[C@H]1C[C@@H]52
> 40 µM: [1] | [2] | [3] | [4] | [5]

C/C=C1/CN2[C@H]3C[C@@H]1[C@@H]1COC4=Nc5c(OC)cc(OC)cc5[C@@]43C[C@@H]12
> 40 µM: [1] | [2] | [3] | [4] | [5]

Source: ChEMBL document CHEMBL1781886, “Monoterpenoid indole alkaloids from Gardneria ovata” (J Nat Prod, 2011)
